{"source": "the RNAGym collection of RNA variant scans (doi:10.1126/science.aae0568)", "parents": {"B1": {"name": "tRNA (parent)", "chain": "GUUCCGUUGGCGUAAUGGUAACGCGUCUCCCUCCUAAGGAGAAGACUGCGGGUUCGAGUCCCGUACGGAACG"}}, "note": "Fewer inactive variants are shown than the library holds.", "data": [{"variants_of": "B1", "assay": "yeast fitness relative to wild type (ratio to wild type); higher = fitter; tRNA-Arg(CCU), competitive growth, 37 C, YPD", "summary_of_the_method": "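Gene amplicons from the start population and from each of six end populations were read by 100-nucleotide paired-end sequencing. Those end populations came from pooled Saccharomyces cerevisiae strains carrying tRNA-Arg(CCU) gene variants at the native locus, competed in YPD at 37°C for 24 hours. Fitness relative to wild type was worked out from changes in genotype frequencies. Genotypes needed ≥ 100 starting reads, and estimates < 0.5 were set to 0.5.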", "values": [{"variant": "GUUCCGUUGGCGUAUUGGUAAGGCGUCUCCUUCCUAAGGAGAAGAGUGCGGGUACGAGUCCCGUACGGAACG", "note": "[A15U C22G C31U C46G U54A]", "yeast fitness": "≤ 0.5"}, {"variant": "GUUCCGUUGGCGUAUUGGUAAUGCGUCUCCCUCCUAAGGAGAAGACUGCGGGUUCGCGUCCCGUACGGAACG", "note": "[A15U C22U A57C]", "yeast fitness": "≤ 0.5"}, {"variant": "GUUCCGUUGGCGUAUUGGUAACGCGUCUACCUCCUAAGGAGAAGACUGCGGGUUCGAGUCCCGUACGGAACG", "note": "[A15U C29A]", "yeast fitness": 0.568}, {"variant": "GUUCCGUUGGCGUAUUGGUAACGCGUCUCCCUCCUAAGGAGUAGAGUGCGGGUUCGAGUCGCGUACGGAACG", "note": "[A15U A42U C46G C61G]", "yeast fitness": 0.652}, {"variant": "GUUCCGUUGGCGUAUUGGUAACGUGUCUCCCUCCUAAGGUCAAGACUGCGGGUUCGAGUCCCGCACGGAACG", "note": "[A15U C24U A40U G41C U64C]", "yeast fitness": 0.647}, {"variant": "GUUCCGUUGGCGUAUUGGUAACGCGUCUCCAUCCUAAGGAGAAGACUGGGGGUUCGAGUCCCGUACGGACCG", "note": "[A15U C31A C49G A70C]", "yeast fitness": "≤ 0.5"}, {"variant": "GUUCCGUUGGCGUAUUGGUAACGGGUCUCCCUCCUAAGGAGCAGACUGCGGGUUCGAGUCCCGUACGGAACG", "note": "[A15U C24G A42C]", "yeast fitness": "≤ 0.5"}, {"variant": "GUUCCGUUGGCGUAUUGGUAACGGGUCUCCCUCCUAAAGAGAAGACUGCGGGUUCGAGUCCCGUACGGAACG", "note": "[A15U C24G G38A]", "yeast fitness": 0.551}, {"variant": "GUUCCGUUGGCGUAUUGGUAACGAGUCUCCCUCCUAAGGAGAAGACUGCGGGUUUGAGCCCCGUACGGAACG", "note": "[A15U C24A C55U U59C]", "yeast fitness": 0.526}, {"variant": "GUUCCGUUGGCGUAUUGGUAACGCGUGUCCCUCCUAAGGAGAAGACUGAGGGUUCGAGUCCCGUACGGAACG", "note": "[A15U C27G C49A]", "yeast fitness": 0.518}, {"variant": "GUUCCGUUGGCGUAUUGGUAACGCGUUUCCCUCCUAAGGAGAAGACUCCGGGUUCGAGUCCCGUACGGAACG", "note": "[A15U C27U G48C]", "yeast fitness": 0.587}, {"variant": "GUUCCGUUGGCGUAUUGGUAACGCGUCUCCCUCCUAAGGAGAAGCCUGCGGGUUCGAGUCCCGUACGGAACG", "note": "[A15U A45C]", "yeast fitness": 0.803}, {"variant": "GUUCCGUUGGCGUAUUGGUAACGCGUCUCCCUCCUAAGGAGAGGACUGCGGGUUCCAGUUCCGUACGGAACG", "note": "[A15U A43G G56C C60U]", "yeast fitness": "≤ 0.5"}, {"variant": "GUUCCGUUGGCGUAUUGGUAACGCGUCUACCUCUUAAGGAGAAGACUGCGGGUUAGAGUCCCGUACGGAACG", "note": "[A15U C29A C34U C55A]", "yeast fitness": 0.519}, {"variant": "GUUCCGUUGGCGUAUUGGUAACGUGUCUCCCUCCUAAGGAGAAGACUGCGGGUUCGAGUCCCGCACGGAACG", "note": "[A15U C24U U64C]", "yeast fitness": "≤ 0.5"}, {"variant": "GUUCCGUUGGCGUAUUGGUAACGCGUCUACCUCCUAAGGAGACGACUGCCGGUUCGAGUCCCGUACGGAACG", "note": "[A15U C29A A43C G50C]", "yeast fitness": "≤ 0.5"}, {"variant": "GUUCCGUUGGCGUAUUGGUAACGCGUCUCCCUCCUAAGGAGAAGACUGCGGGUUCGUGUCCCGUACGGACCG", "note": "[A15U A57U A70C]", "yeast fitness": "≤ 0.5"}, {"variant": "GUUCCGUUGGCGUAUUGGUAACGUGUCUCCCUCCUAGGGAGAAGACUGCGGGUCCGAGUCCCGUAAGGAACG", "note": "[A15U C24U A37G U54C C66A]", "yeast fitness": "≤ 0.5"}, {"variant": "GUUCCGUUGGCGUAUUGGUAACGCGUCUGCCUCCUAAGGAGAAGACUACGGGUUCGAGUCCCGUACGGUACG", "note": "[A15U C29G G48A A69U]", "yeast fitness": "≤ 0.5"}, {"variant": "GUUCCGUUGGCGUAUUGGUAACGCGUGCCCCUCCUAAGGAGAAGACUGCGGGUUCGAGUCCGGUACGGAACG", "note": "[A15U C27G U28C C62G]", "yeast fitness": 0.534}, {"variant": "GUUCCGUUGGCGUAUUGGUAACGGGUCUCUCUCCUAAGGAGAAGACUGCGGGUUCGUGUCCCGUACGGAACG", "note": "[A15U C24G C30U A57U]", "yeast fitness": 0.832}, {"variant": "GUUCCGUUGGCGUAUUGGUAAAAAGUCUCCCUCCUAAGGAGAAGACUGCGGGUUCGAGUCCCGUACGGAACG", "note": "[A15U C22A G23A C24A]", "yeast fitness": "≤ 0.5"}, {"variant": "GUUCCGUUGGCGUAUUGGUAACGCGUGUCCCUCCUAAGGAGAAGACUGCGGGUACGAGUCCCGUACGGAACG", "note": "[A15U C27G U54A]", "yeast fitness": "≤ 0.5"}, {"variant": "GUUCCGUUGGCGUAUUGGUAACGUGUCUCCCUCCUAAGGAGACGACUGCGGGUUCGAGUCCCGUACGGAACG", "note": "[A15U C24U A43C]", "yeast fitness": 0.573}, {"variant": "GUUCCGUUGGCGUAUUGGUAACGCGUAUCCCUCCUAAGGAGAAGACUGCGGGUUCGAGUCCCGUCCAGCACG", "note": "[A15U C27A A65C G67A A69C]", "yeast fitness": "≤ 0.5"}, {"variant": "GUUCCGUUGGCGUAUUGGUAAGGCGUCUCCCUCCUAAGGAGAAGACUGCGGGUUCGAGUCCUGUACGGAACG", "note": "[A15U C22G C62U]", "yeast fitness": "≤ 0.5"}, {"variant": "GUUCCGUUGGCGUAUUGGUAACGGGUCUCCCUCCUAAGGAGCAGACUGCGGGUUCGAGUCCCGCACGGAACG", "note": "[A15U C24G A42C U64C]", "yeast fitness": "≤ 0.5"}, {"variant": "GUUCCGUUGGCGUAUUGGUAACGUGUUUCCCUCCUAAGGAGAAGACUGCGGGUUCGAGUCCCGUACAGAACG", "note": "[A15U C24U C27U G67A]", "yeast fitness": "≤ 0.5"}, {"variant": "GUUCCGUUGGCGUAUUGGUAAUGCGUCUCCCUCCUAAGGAGACGACUGCGGGUUUGAAUCCCGUACGGAACG", "note": "[A15U C22U A43C C55U G58A]", "yeast fitness": "≤ 0.5"}, {"variant": "GUUCCGUUGGCGUAUUGGUAACGCGUCUCCCUCCUAAGGAGGAGAGUGCGGGUUCGAGUCACGUACGGAACG", "note": "[A15U A42G C46G C61A]", "yeast fitness": "≤ 0.5"}, {"variant": "GUUCCGUUGGCGUAUUGGUAAGGCGUCUCCCUCCUAAGGAGAAGACUGCGGCUUCGAGUCCCGUACGGAACG", "note": "[A15U C22G G52C]", "yeast fitness": 0.529}, {"variant": "GUUCCGUUGGCGUAUUGGUAAGGCGUCUCCCUCCUAAGGAGAAGACUGCGGAUUCGAGUCCCGUACGGAACG", "note": "[A15U C22G G52A]", "yeast fitness": "≤ 0.5"}, {"variant": "GUUCCGUUGGCGUAUUGGUAAGGCGUCUCCCUCCUAAGGAGAAGACUGCGGGUUCGACUCCCGUACGAAACG", "note": "[A15U C22G G58C G68A]", "yeast fitness": "≤ 0.5"}, {"variant": "GUUCCGUUGGCGUAUUGGUAACGCGUCUCCCUCCUAAGGAGAAGACUGCGGGUUCGAGUCCCGUGACGAACG", "note": "[A15U A65G C66A G67C]", "yeast fitness": "≤ 0.5"}, {"variant": "GUUCCGUUGGCGUAUUGGUAACGCGUCUGCGUCCUAAGGAGAAGACUGCGGGUUCGAGUCCCGUACGGAACG", "note": "[A15U C29G C31G]", "yeast fitness": "≤ 0.5"}, {"variant": "GUUCCGUUGGCGUAUUGGUAACGCGUUUCCCUCCUAAGGAGAAGACUGCGGGUUCGAGUCCCGUAAGGAACG", "note": "[A15U C27U C66A]", "yeast fitness": "≤ 0.5"}, {"variant": "GUUCCGUUGGCGUAUUGGUAACGCGUCUCCCUCCUAAGGAGAUGACUGCGGGUUCGAGUCCCGUACGGCACG", "note": "[A15U A43U A69C]", "yeast fitness": 0.697}]}]}
